# Screening results deposited in PubChem BioAssay by several laboratories.
# Sampled rows, rich in hits. Any-hit rate of the full collection: about 4%.
# Hsp70 activator = transcriptional activators of Hsp70. HeLa Hsp70 promoter luciferase reporter, luminescence; scaled: vehicle 0, proteasome-inhibitor control 100%. activation, % at 10 µM. hit rate 0.04% among 200,000;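 active = activation above the mean across all tested compounds plus 3 SD, cutoff set per campaign, cut at about 5.5% in these data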;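 also: 100% = MG132 at 30 µM as the positive control and 0% = DMSO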
# CHOP inhibitor = inhibitors of CHOP induction in ER stress response. CHO-K1 CHOP-promoter luciferase, tunicamycin-induced, 15-18 h. inhibition, % at 10 µM. hit rate 3.8% among 220,000;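 active = compounds that reduced the stress-induced luciferase reporter signal by more than about 70% of percent inhibition, limit read from the data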;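 also: 0% = tunicamycin plus vehicle and 100% = wells without tunicamycin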
# S1P3 antagonist = blocks the human S1P3 receptor; Q99500; CHO S1P3 NFAT-BLA reporter, FRET fluorescence, antagonist mode; inhibition, % at 4.98 µM; hit rate 0.27% among 170,000; AID 485;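 active = inhibition above the plate cutoff, the mean inhibition of test wells on that plate plus 3 SD, cut at about 28% in these data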;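 also: cells challenged with S1P at its EC80 of 0.8 µM; blue over green emission ratio from cleaved BLA substrate after 4 h stimulation; 0% = S1P-stimulated wells and 100% = unstimulated DMSO-only wells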
# MDM2 E3 inh = inhibitors of human Mdm2 E3 ubiquitin ligase; Q00987; cell-based MDM2 ubiquitination luciferase reporter, 2 h; 0 = plate control, 100 = twice control, blank-subtracted; signal enhancement, % at 5 µM; hit rate 0.11% among 210,000; AID 1230;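 active = signal enhancement of 30% or more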;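 also: luminescence tracks abundance of the self-degrading MDM2-luciferase fusion protein; higher signal means inhibition of MDM2 E3 ligase activity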
# Target sequence (Q00987 whole entry, looked up, the tested form may be a part): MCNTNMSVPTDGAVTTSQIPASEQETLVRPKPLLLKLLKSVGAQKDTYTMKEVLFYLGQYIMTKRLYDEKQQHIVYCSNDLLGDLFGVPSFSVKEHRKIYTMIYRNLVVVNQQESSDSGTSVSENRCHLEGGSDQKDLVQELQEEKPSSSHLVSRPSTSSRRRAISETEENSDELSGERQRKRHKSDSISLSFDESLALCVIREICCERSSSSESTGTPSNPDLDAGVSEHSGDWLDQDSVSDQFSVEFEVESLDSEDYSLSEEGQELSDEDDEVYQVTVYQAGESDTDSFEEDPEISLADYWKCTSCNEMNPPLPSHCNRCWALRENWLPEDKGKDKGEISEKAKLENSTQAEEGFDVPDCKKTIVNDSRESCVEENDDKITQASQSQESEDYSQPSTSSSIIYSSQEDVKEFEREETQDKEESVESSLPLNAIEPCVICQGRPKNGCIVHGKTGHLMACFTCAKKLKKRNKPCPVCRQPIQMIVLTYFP
#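 system = mammalian cells stably expressing self-ubiquitinating, self-degrading MDM2 E3–luciferase fusion | quantity = 2000 cells per well seeded | incubation = 4 h cell settling then 2 h compound exposure, 37 °C | signal = SteadyLite luminescence, 15 min reagent step | benchmarks = plate control and blank wells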
# * = called active by the depositor; . = no result given.
SMILES,Hsp70 activator,CHOP inhibitor,S1P3 antagonist,MDM2 E3 inh
O=C(CCc1nnc(-c2ccccc2)o1)NCc1cc(F)ccc1F,0,19,11,3
O=C(CSc1nnc(SCc2ccc(Cl)cc2)s1)c1ccc2c(c1)OCO2,0,12,7,6
COc1ccc(-c2c(C)[nH]n3c(=O)c(Cc4ccccc4)c(C)nc23)cc1,0,-25,9,4
O=c1c2cc([N+](=O)[O-])ccc2nc(CN2CCN(c3ccccn3)CC2)n1-c1ccccc1F,0,28,-11,-5
O=C(CC1Nc2ccccc2NC1=O)NCc1cccnc1 (stereo unspecified),0,-10,102*,-8
CCCCc1nc(Cl)c(C#N)c2c1CCCC2,0,88*,-7,3
COc1c2occc2c(OC)c2c(=O)cc(C(F)(F)C(F)(F)F)oc12,0,83*,8,-28
O=C(Nc1ccc(OCC(F)(F)C(F)F)c(C(F)(F)F)c1)c1ccccc1O,0,108*,.,-15
CCS(=O)(=O)N1N=C(c2cccc(NS(C)(=O)=O)c2)CC1c1ccc(C)cc1 (stereo unspecified),0,-12,-14,-9
Cc1ccc(S(=O)(=O)NC(c2ccccc2)C(C)C(=O)n2nc(C)cc2C)cc1 (stereo unspecified),0,73*,.,-16
O=C(N/N=C/c1c(O)ccc2ccccc12)c1[nH]ncc1Br,0,78*,8,-12
COc1cc(/C=C/C(=O)N2CCCC2)cc(OC)c1OC,0,22,-20,-15
CC1Cc2ccccc2N1C(=O)CCS(=O)(=O)c1cccs1 (stereo unspecified),0,-7,.,-18
CCCCN1C(=O)c2ccc(C(=O)NCCN3C(=O)S/C(=C\c4cccnc4)C3=O)cc2C1=O,0,76*,-2,-5
Cc1cc(NC(=O)CSc2nnc(C3CC3)n2N)c([N+](=O)[O-])cc1C,0,-10,-3,-6
CCn1c(C2CC(=O)N(c3cc(C)cc(C)c3)C2)nc2ccccc21 (stereo unspecified),0,75*,-22,-17
O=S(=O)(NC12CC3CC(CC(C3)C1)C2)c1ccc(F)cc1,0,72*,.,-15
Cc1ccc(C(c2nnnn2C(C)(C)C)N(Cc2ccco2)Cc2cccs2)cc1 (stereo unspecified),0,17,90*,-48
Clc1cc(Br)ccc1OCCOCCN1CCOCC1,0,-1,9,-1
COCCNS(=O)(=O)c1ccc(OCC(=O)OC)c(Cl)c1,0,92*,-7,-9
Nc1cc(Cl)nnc1Cl,.,5,3,-7
Nc1nc(/C=C/c2ccc(F)cc2)nc(-c2ccccc2O)n1,0,80*,-11,-4
CCOC(=O)c1sc2nc(-c3ccco3)c3c(c2c1N)CC(C)(C)OC3,.,.,-18,.
N/C(=N\c1nc2ccccc2o1)NC(=O)c1ccccc1,0,85*,.,-10
O=C(NCc1ccccc1)c1ccc(CS(=O)(=O)c2ccccc2)o1,0,10,.,.
SMILES,Hsp70 activator,CHOP inhibitor,S1P3 antagonist,MDM2 E3 inh
Fc1ccc(NC(=S)N2N=CCC2c2ccccc2)cc1 (stereo unspecified),0,-8,.,-49
CCOc1ccc(N/C=C/C(=O)c2ccccc2)c([N+](=O)[O-])c1,0,87*,-21,-73
CCOC(=O)C1CCN(C(=S)Nc2cc(C)ccc2C)CC1,0,-9,-4,98*
CCn1c(SCC(=O)Nc2ccc3c(c2)oc2ccccc23)nnc1-c1ccc(N)cc1,0,95*,.,-14
C/C=C/CSc1nc2c(c(=O)[nH]c(=O)n2C)n1Cc1ccc(C)cc1,0,86*,-8,-7
Cc1ccc(C(=O)Oc2oc(-c3ccccc3)nc2C=Nc2ccc(N(C)C)cc2)cc1,0,12,-6,-18
CC(=O)c1c(C)oc2ccc(N(C(C)=O)S(=O)(=O)c3cccc4cccnc34)cc12,.,38,6,-8
C/C(=C\C(=O)c1ccc(C)cc1)Nc1cccc(O)c1,1,94*,-20,-29
Cc1cccc(NC(=S)NC(=O)CC2CC(C)(C)OC2=O)c1 (stereo unspecified),0,24,-4,-7
Fc1ccc(CCNC(=S)Nc2ccc(F)c(Cl)c2)cc1,0,90*,0,-1
CCOCCn1c(=NC(=O)c2cc(Cl)sc2Cl)sc2cc(S(N)(=O)=O)ccc21,0,90*,4,-2
O=C1CCCC(=O)N1c1ccc(N2CCN(c3ccccc3)CC2)c([N+](=O)[O-])c1,0,11,-10,-1
CC(C)C(c1nnnn1Cc1ccccc1)N(Cc1ccco1)Cc1cccs1 (stereo unspecified),0,31,49,-10
COc1ccc2ccccc2c1/C=N/NC(=O)c1cccc(Br)c1,0,33,12,3
CCOC(=O)Cc1csc(NC(=O)c2csc3c2CCCC3)n1,0,76*,26,-4
COc1ccc(CCNC(=O)CC2SC(=NCc3ccccc3)NC2=O)cc1 (stereo unspecified),0,8,-11,-31
O=S(=O)(c1ccc(Cl)s1)N1CCC(Cc2ccccc2)CC1,0,48,.,-13
CC(=O)Nc1ccc(C(=O)Cn2c3[n+](c4c(F)c(F)ccc42)CCCCC3)cc1,0,-13,4,-4
CC1(C)Cc2c(sc3nc4n(-c5ccccc5)cnn4c(=O)c23)CO1,.,18,3,-20
OC(COc1ccc2ccccc2c1)CN1CCN(c2ccc(F)cc2)CC1 (stereo unspecified),0,87*,8,-14
O=C1N(Cc2cccc(Cl)c2)C[C@@H]2C[C@@H](c3cccn3-c3nccs3)N3CCC[C@@]123,0,21,10,-9
CC(NC(=O)CN(C)Cc1cccs1)c1ccccc1 (stereo unspecified),0,17,-17,-9
COc1ccc(N2CCN(C(CNC(C)=O)c3ccco3)CC2)cc1 (stereo unspecified),0,0,-7,-7
Cc1cccc(N2CCN(CC(=O)Nc3ccccc3[N+](=O)[O-])CC2)c1C,0,77*,.,-15
COCCNC(=O)/C(C#N)=C/c1cccc(/C=C(\C#N)C(=O)NCCOC)c1,0,-37,-22,70*
SMILES,Hsp70 activator,CHOP inhibitor,S1P3 antagonist,MDM2 E3 inh
O=C(Nc1ccccn1)c1sc2cccc(F)c2c1Cl,0,78*,-7,-67
Clc1cccc(Cl)c1CSc1cc2c(nn1)-c1ccccc1CC2,0,3,.,-2
Cc1ccccc1/C=N/n1c(-c2ccccn2)n[nH]c1=S,.,11,-1,-9
O=C(Cc1c(Cl)cccc1Cl)NCCc1ccc(Cl)cc1,0,75*,-4,1
Cc1ccc(C(=O)OC2CCS(=O)(=O)c3sccc32)cc1 (stereo unspecified),0,77*,.,-8
Cc1ccc(C(C)C)c(OCC(=O)NNC2=CC(=O)CC(C)(C)C2)c1,.,0,-4,2
CC(C)OC(=O)CC(=O)CSc1nc2c(cc1C#N)CCCC2,0,80*,13,-12
CCCC(=O)Nc1c(C(=O)OCC)[nH]c2ccccc12,0,6,2,-4
O=C(Nc1nc(-c2ccc(S(=O)(=O)N3CCOCC3)cc2)cs1)c1ccccc1,0,18,.,-9
CCN1C(=Nc2ccc(Cl)cc2)SC/C1=C\C(=O)OC,0,82*,10,2
